Measured values published in ChEMBL document CHEMBL1137987, “O-alkoxyamidine prodrugs of furamidine: in vitro transport and microsomal metabolism as indicators of in vivo efficacy in a mouse model of Trypanosoma brucei rhodesiense infection” (J Med Chem, 2004).

Legend:
Caco-2 [1] = test: Apparent permeability determined across the Caco-2 cell monolayers in both basolateral (BL) to apical (AP) directions; assay type: functional, cell-based; details: Homo sapiens
Mus musculus [2] = test: In vivo effect (cures) determined by number of mice that survived (0) and are parasite free (8) for 60 days upon intraperitoneal dose, observed in STIB900 mouse model; assay type: functional
Method in brief: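 T. b. rhodesiense STIB900 acute infection in mice, 4 mice per group (8 in one group). Four daily doses (4 × mg/kg/day); the parent amidine was given intraperitoneally and the prodrugs orally. A cure is a mouse surviving and parasite-free at 60 days, reported as cured/treated.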

Mus musculus [3] = test: In vivo effect on average days of survival was measured upon intraperitoneal dose at 40 mg/kg in STIB900 mouse model; assay type: functional
Method in brief: (§1)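 Mice infected with T. b. rhodesiense STIB900 got four daily doses: intraperitoneal for the parent amidine (4 × 10 mg/kg), oral for the prodrugs (4 × 25, 4 × 50 or 4 × 100 mg/kg/day). Read-out is mean days of survival per group, followed to 60 days.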

[4] = system: Trypanosoma brucei rhodesiense; test: In vitro inhibitory activity against Trypanosoma brucei rhodesiense evaluated in vitro
Caco-2 [5] = test: Apparent permeability determined across the Caco-2 cell monolayers in both apical (AP) to basolateral (BL) directions; assay type: functional, cell-based; details: Homo sapiens
Mus musculus [6] = test: In vivo effect on average days of survival was measured upon oral dose at 100 mg/kg in STIB900 mouse model; assay type: functional; method in brief: as §1
Mus musculus [7] = test: In vivo effect on average days of survival was measured upon oral dose at 400 mg/kg in STIB900 mouse model; assay type: functional; method in brief: as §1
Mus musculus [8] = test: In vivo effect (cures) determined by number of mice that survived (4) and are parasite free (4) for 60 days upon oral dose, observed in STIB900 mouse model
Mus musculus [9] = test: In vivo effect on average days of survival was measured upon oral dose at 200 mg/kg in STIB900 mouse model; assay type: functional; method in brief: as §1
Mus musculus [10] = test: In vivo effect (cures) determined by number of mice that survived (2) and are parasite free (4) for 60 days upon oral dose, observed in STIB900 mouse model
[11] = Half-life in human liver microsomes was determined; assay type: ADME, Microsome
Method in brief: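 Substrate at 10 µM final (from 5 mM methanol stocks) in 100 mM potassium phosphate pH 7.4 with 0.2 mg/mL pooled human liver microsomes. Preincubated 5 min, then started with 1 mM NADPH. Samples taken at 0–90 min, quenched with acetonitrile on ice, centrifuged, and supernatant analysed by HPLC-UV or LC-MS. Half-life from substrate loss.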

Mus musculus [12] = test: In vivo effect (cures) determined by number of mice that survived (1) and are parasite free (4) for 60 days upon oral dose, observed in STIB900 mouse model

`N=C(N)c1ccc(-c2ccc(-c3ccc(C(=N)N)cc3)o2)cc1` [FURAMIDINE] gave a Papp (Caco-2 [1]) of 8.5e-07, a Dose (Mus musculus [2]) of 40 mg/kg and a Survival days (Mus musculus [3]) greater than 46. It also gave an IC50 [4] of 0.0045 µM and a Papp (Caco-2 [5]) of 3.8e-07.
In the case of `CONC(=N)c1ccc(-c2ccc(-c3ccc(C(=N)NOC)cc3)o2)cc1` [PAFURAMIDINE], the Survival days (Mus musculus [6]) is reported as greater than 60, the Papp (Caco-2 [1]) is reported as 3.75e-05 and the Survival days (Mus musculus [7]) is reported as greater than 60. For the same compound, the Dose (Mus musculus [8]) was 400 mg/kg, the Survival days (Mus musculus [9]) was greater than 60 and the Dose (Mus musculus [10]) was 200 mg/kg. It also gave an IC50 [4] of 14.6 µM, a half-life [11] of 4.16 min and a Papp (Caco-2 [5]) of 6.04e-05. For the same compound, the Dose (Mus musculus [12]) was 100 mg/kg.
`CCCONC(=N)c1ccc(-c2ccc(-c3ccc(C(=N)NOCCC)cc3)o2)cc1` gave a Survival days (Mus musculus [7]) greater than 47.5, an IC50 [4] of 0.472 µM and a half-life [11] of 60 min. It also gave a Dose (Mus musculus [12]) of 400 mg/kg.
With `CCCCCCONC(=N)c1ccc(-c2ccc(-c3ccc(C(=N)NOCCCCCC)cc3)o2)cc1` the Survival days (Mus musculus [7]) was 6 and the IC50 [4] was 5.7 µM.
With `CC(C)ONC(=N)c1ccc(-c2ccc(-c3ccc(C(=N)NOC(C)C)cc3)o2)cc1` the Survival days (Mus musculus [7]) was 48, the Dose (Mus musculus [10]) was 400 mg/kg and the IC50 [4] was 12.6 µM.
`N=C(NO)c1ccc(-c2ccc(-c3ccc(/C(N)=N\O)cc3)o2)cc1` showed a Survival days (Mus musculus [7]) of 50 and an IC50 [4] of 66.4 µM.
`CCONC(=N)c1ccc(-c2ccc(-c3ccc(C(=N)NOCC)cc3)o2)cc1` gave a Survival days (Mus musculus [6]) of 32, a Papp (Caco-2 [1]) of 3.7e-06 and a Survival days (Mus musculus [7]) greater than 60. It also gave a Dose (Mus musculus [8]) of 400 mg/kg, an IC50 [4] of 0.645 µM and a half-life [11] of 32 min. It also gave a Papp (Caco-2 [5]) of 5.9e-06.
Work on `CCCCONC(=N)c1ccc(-c2ccc(-c3ccc(C(=N)NOCCCC)cc3)o2)cc1` yielded a Survival days (Mus musculus [7]) of 9 and an IC50 [4] of 1.9 µM.
